Experimental findings from PubChem BioAssay AID493236 (Broad Institute, 2011) are described below.

Inconclusive results are not listed. Values without a mark were called inactive. Activity calls are given as the source filed them.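 Rule for the calls: active = luminescence cut by more than half of the full-inhibition control window in a dose series; inconclusive = no clear call, values can overlap the other calls; inactive = signal rising instead of falling, or the rest.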

The test has as its system proteasome chymotrypsin-like activity (human). The test can be described thus: proteasome chymotrypsin-like activity inhibitors, dose response, counter-screen for HIF pathway activator project, cell-based, U2OS, luminescence, dry powder, set 4 (AID 493236). The following applies: U2OS cells, Proteasome-Glo chymotrypsin luminescence; series mostly up to 38 µM; activity change, negative = inhibition: at the top concentration. The procedure, abridged: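 System: U2OS cells. Input: 2,500 U2OS cells per well. Compound dosing: 8-point threefold dilution series, source stock top 16.5 mM. Timing: 24 h plating, 4 h compound, 2 h reagent. Technique: Proteasome-Glo luminescence. Evaluation: percent activity relative to MG132 and DMSO. Controls: MG132 (1 µM) and DMSO. Repeats: each compound tested in duplicate.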
For orientation: A counterscreen serves to expose hits that act by an unwanted route or on another target.
`OCCCNc1nc(-c2ccccn2)nnc1-c1ccccc1`: the “activity change, negative = inhibition” value was -1.6%. Still for that read-out and setting: the same measure for `COc1cccc(CNc2nc(-c3ccccn3)nnc2-c2ccccc2)c1`: 2.66%; for `Oc1ccc(CN2CCC(Cc3ccccc3)CC2)c2cccnc12`: -2.75%. The same measure, in the same setting: the same measure for `O=C(NCCN1CCOCC1)c1cc(-c2ccccc2)on1`: -6.96%. Still for that read-out and setting: for `C[C@@H](Nc1nc(-c2ccccn2)nnc1-c1ccccc1)c1ccccc1` the value was -7.7%; for `c1ccc(-c2cccc(CNc3nc(-c4ccccn4)nnc3-c3ccccc3)c2)cc1`, 10.3%.

`c1ccc(-c2nnc(-c3ccccn3)nc2NCC2CC2)cc1`: the “activity change, negative = inhibition” value is -1.38%.

For the compound `Cc1ccc(CNC(=O)c2cc(-c3ccccc3)on2)cc1`, the “activity change, negative = inhibition” value was 2.56%. Take `Oc1ccc(CN2CCc3ccccc3C2)c2cccnc12`: the compound was called inactive.

Take `c1ccc(CCNc2nc(-c3ccccn3)nnc2-c2ccccc2)cc1`: the “activity change, negative = inhibition” value was -3.33%. Same read-out and setting: the same measure for `Cc1ccc(CNc2nc(-c3ccccn3)nnc2-c2ccccc2)cc1C`: -3.29%; for `O=C(NCCCn1ccnc1)c1cc(-c2ccccc2)on1`: -8.48%; for `OCC1CCN(c2nc(-c3ccccn3)nnc2-c2ccccc2)CC1`: -0.354%. Consider `Cc1cccc(CNc2nc(-c3ccccn3)nnc2-c2ccccc2)c1`, for which the “activity change, negative = inhibition” value is -2.56%.

Take `c1ccc(-c2nnc(-c3ccccn3)nc2NCCN2CCOCC2)cc1`: the “activity change, negative = inhibition” value is -6.63%. Still for that read-out and setting: for `Cc1cccc(CNC(=O)c2cc(-c3ccccc3)on2)c1` the value was 4.7%. On the same count and under the same terms, for `O=C(NCCCO)c1cc(-c2ccccc2)on1` the value was 0.054%; for `O=C(NCCCCO)c1cc(-c2ccccc2)on1`, -7.19%. Regarding `CN1CCN(C(=O)c2cc(-c3ccccc3)on2)CC1`, the “activity change, negative = inhibition” value is -0.104%. Regarding `c1ccc(-c2nnc(-c3ccccn3)nc2NCCc2ccccn2)cc1`, the “activity change, negative = inhibition” value was -5.96%. Same read-out and setting: the same measure for `c1ccc(-c2ccc(CNc3nc(-c4ccccn4)nnc3-c3ccccc3)cc2)cc1`: -2.18%.
